High-throughput results deposited in PubChem BioAssay by several laboratories.
A selection: hits, their analogues and other compounds. The true share with any hit is near 4.3%.
SR-BI DiI-HDL act – SR-BI HDL lipid transfer activation. CHO ldlA[mSR-BI] cells, DiI-HDL uptake fluorescence, 3 h; 100 = double the neutral-control signal. AID 504775. activation, % at 12.5 µM. hit rate 0.096% among 320,000;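 active = mean replicate activation of at least 60% and every replicate at or above 60%; inconclusive = mean or all-replicate condition met, but not both; inactive = mean below 60% and not all replicates reaching 60%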;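 note: 0% = median plate neutral-control signal and 100% = twice that signal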
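Test system: SR-BI-overexpressing, LDLR-lacking CHO cells; Also added: labelled HDL, 10 µg/mL; Measured by: bottom-read cell fluorescence after medium removal, ex 550/em 595 nm; Timing: 3 h uptake period with compound, 37 °C; Buffer or medium: F12, 0.5% BSA, 25 mM HEPES; Doses: single compound concentration, delivered by pin transfer.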
AHR act – activators of human aryl hydrocarbon receptor. AHR-responsive luciferase reporter cells, luminescence. hit rate 2.5% among 320,000. P35869. activation, % at 5 µM; in the data active = activation above about 47%;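 note: 0% = vehicle wells and 100% = reference agonist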
Target sequence (P35869 whole entry, looked up): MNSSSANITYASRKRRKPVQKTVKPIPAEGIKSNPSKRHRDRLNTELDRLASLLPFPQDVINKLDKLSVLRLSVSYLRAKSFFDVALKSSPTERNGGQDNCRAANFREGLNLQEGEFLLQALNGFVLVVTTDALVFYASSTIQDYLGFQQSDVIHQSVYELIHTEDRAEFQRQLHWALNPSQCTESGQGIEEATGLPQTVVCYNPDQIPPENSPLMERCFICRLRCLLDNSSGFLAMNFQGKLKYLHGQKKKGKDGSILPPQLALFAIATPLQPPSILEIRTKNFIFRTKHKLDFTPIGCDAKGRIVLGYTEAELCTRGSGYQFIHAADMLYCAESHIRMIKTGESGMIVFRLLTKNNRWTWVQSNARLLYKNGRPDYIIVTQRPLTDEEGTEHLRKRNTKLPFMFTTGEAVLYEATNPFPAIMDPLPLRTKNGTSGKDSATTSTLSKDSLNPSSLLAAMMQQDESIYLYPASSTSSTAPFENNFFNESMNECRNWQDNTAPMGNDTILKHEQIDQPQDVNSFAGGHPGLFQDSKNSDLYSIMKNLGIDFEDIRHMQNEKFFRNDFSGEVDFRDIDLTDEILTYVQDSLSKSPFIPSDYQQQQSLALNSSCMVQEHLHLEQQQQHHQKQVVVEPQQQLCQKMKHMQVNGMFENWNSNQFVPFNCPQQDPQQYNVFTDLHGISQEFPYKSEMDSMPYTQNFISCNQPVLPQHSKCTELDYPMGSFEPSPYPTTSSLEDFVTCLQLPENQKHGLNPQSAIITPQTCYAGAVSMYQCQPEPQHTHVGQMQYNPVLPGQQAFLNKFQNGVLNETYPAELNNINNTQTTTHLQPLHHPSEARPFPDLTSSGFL
Lipid droplet – hepatic lipid droplet formation modulation | AML12 mouse hepatocytes, oleate lipid droplets, BODIPY imaging | inhibition, % at 6.5 µM | hit rate 0.4% among 240,000 | AID 1656;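 active = lipid droplet intensity inhibited by at least 50%, with more than 500 cells counted; inconclusive = wells with under 300 cells, treated as cytotoxic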
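System: AML12 hepatocytes (mouse). Probe or stimulus: oleic acid at 100 µM to induce lipid droplet formation. Times: overnight treatment with compound plus oleate. Detection: Image-based BODIPY and DAPI two-channel analysis. Evaluation: percent inhibition of filter-corrected integrated lipid droplet intensity per well.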
SMARCA2 activ – activators of SMARCA2 function | MG213 cells, MMTV-luciferase reporter, dexamethasone, overnight | activation, % at 9.1 µM | hit rate 1% among 370,000; in the data active = activation above about 7.8%;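 note: 0% = vehicle wells and 100% = reference activator wells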
CR mimetic SO – lowers age-related superoxide in aged yeast cells; S. cerevisiae aged cells, superoxide DHE fluorescence; stronger effect = lower value; superoxide response (% of plate mean), % at 10 µM; hit rate 0.18% among 330,000;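 active = superoxide response under a set limit, about three screen SD below normal, cut at about 65% in these data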;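 note: yeast aged for seven days with compound at 30 °C before DHE staining; 100% = average MFI of all compound-treated wells on the plate with controls excluded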
SR-BI DiI inh – blocks mouse SR-BI lipid uptake from DiI-HDL; AID 488896; ldlA[mSR-BI] CHO cells, DiI-HDL uptake fluorescence, 3 h; inhibition, % at 12.5 µM; hit rate 0.96% among 320,000;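 active = mean replicate inhibition of at least 70% and a set share of replicates each scoring 70 or more; inconclusive = meets just one of the two criteria; inactive = fails both criteria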;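 note: 0% = median of neutral control wells and 100% = median of positive control wells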
Starred values were filed as active, the others as inactive; ? = inconclusive; · = not tested or not shown.

SMILES	SR-BI DiI-HDL act	AHR act	Lipid droplet	SMARCA2 activ	CR mimetic SO	SR-BI DiI inh
O=c1cc(N/N=C/c2ccccc2)[nH]c(=O)[nH]1	6	5	·	-4	123	-6
COc1cc(OC)c(OC)cc1/C=C1\CCC(C2CCCC2)C1=O (configuration not stated)	·	55*	1	-3	95	·
Cn1cccc1C(=O)NC(=O)COC(=O)c1cc(S(=O)(=O)N2CCCCC2)ccc1Cl	-81	1	-15	-1	108	81*
COC(=O)c1c(/N=C/N(C)C)sc2c1CCN(c1ncc(C(F)(F)F)cc1Cl)C2	-12	72*	·	-1	86	12
CCOc1ccc(/C=N/NC(=O)Nc2ccccc2)cc1	4	61*	-8	4	78	-4
CN[C@H]1C[C@H]2c3[nH]c4c(-c5ccc6c(c5)OCO6)cccc4c3CCN2C[C@H]1[C@H](C)O	·	·	·	-4	·	·
O=C1N=C(N2CCOCC2)S/C1=C/c1ccc(-c2ccc(F)cc2)o1	-63	82*	43	-5	104	63
Cc1ccc(-c2cc(=O)c3ccccc3[nH]2)cc1	-10	50*	-8	4	102	10
O=C(COc1ccc(Cl)cc1)Nc1nnc(-c2ccc3c(c2)CCCC3)o1	2	27	4	0	116	-2
O=S1(=O)c2c(cccc2N2CCSCC2)Oc2ccccc2CN1Cc1cn(Cc2ccccc2C(F)(F)F)nn1	·	·	·	-2	·	·
O=c1[nH]c(SCc2nc3c(cnn3-c3ccccc3)c(=O)[nH]2)nc2ccccc12	-16	·	·	1	·	16
O=C(NNC(=O)c1cc(-c2ccncc2)nc2ccccc12)Nc1ccc(F)cc1	·	-3	0	-2	125	-20
c1ccc(Cn2c3ccccc3c3nnc(SCCN4CCCCC4)nc32)cc1	·	0	-24	7.9*	107	·
Cc1c(C(=O)Nc2ccncc2)sc2nc(-c3ccc(F)cc3)cn12	-77	-10	-26	5	85	77*
Cc1ccc2nc(-c3ccc(NC(=S)NC(=O)C(C)C)cc3)sc2c1	-31	-2	-2	6	100	31
COc1ccc(/C=N/Nc2nc(C)cc(-c3ccccc3)n2)cc1OC	-71	52*	4	-3	100	?
CC(CCN1CCC(C(O)(c2ccccc2)c2ccccc2)CC1)Oc1cccc(C(F)(F)F)c1 (configuration not stated)	·	·	·	-4	·	·
COc1ccc(O)c(/C=N/NC(=O)c2c(C)nnn2-c2nonc2N)c1	-101	-4	-4	0	100	101*
O=C(CSc1ncccc1-c1nc2ccccc2[nH]1)NCc1ccco1	-6	22	·	1	106	6
NNC(=O)c1csc(-c2ccccc2)n1	2	13	-12	0	105	-2
Cc1c(Cl)cccc1N=c1c([N+](=O)[O-])nn(-c2ccccc2)n1O	-8	55*	9	-3	114	8
Cn1c(=O)c(=O)n(C)c2cc(S(=O)(=O)N3CCN(Cc4ccc(F)cc4)CC3)ccc21	·	·	·	0	·	·
CC(C)C[C@@H]1COc2cc(Br)ccc2S(=O)(=O)N1Cc1cn(Cc2ccccc2)nn1	·	·	·	-5	·	·
O=C(/C=C/c1cccs1)NC(=S)NNC(=O)c1ccccc1O	-101	3	1	-5	83	101*
COc1cc2ccccc2cc1C(=O)OCC(=O)N(CC(C)C)c1c(N)n(Cc2ccccc2)c(=O)[nH]c1=O	-80	1	·	-3	105	80*
SMILES	SR-BI DiI-HDL act	AHR act	Lipid droplet	SMARCA2 activ	CR mimetic SO	SR-BI DiI inh
C#CCSc1nc(-c2cccs2)ccc1C#N	-31	10	13	-1	100	31
O=C(N/N=C/c1cccnc1)c1cc(-c2ccc(Cl)cc2)nc2ccccc12	-46	36	·	-4	101	46
Cc1ccc(OCc2ccc(C(=O)NN)o2)cc1C	-19	63*	8	1	92	19
COc1ccc([C@H](C#Cc2ccccc2)CC(=O)O)cc1OC1CCCC1	·	·	·	-1	·	·
COc1ccc(NC(=O)C23CC4CC(C2)CC(n2cnc(Br)n2)(C4)C3)cc1Cl	-44	51*	·	0	90	44
CC1C(=O)C(C)C(c2cc(Cl)ccc2O)NC1c1cc(Cl)ccc1O (configuration not stated)	-86	3	·	-2	105	86*
Cn1c(=O)c2cc3c(nc2n(C)c1=O)CC(c1ccccc1)CC3=O (configuration not stated)	-3	59*	-2	5	86	3
C=CCn1c(SCC(=O)NCC2CCCO2)nc2c([nH]c3ccccc32)c1=O (configuration not stated)	10	55*	23	1	108	-10
O=C(CC1Nc2ccccc2NC1=O)NCCc1ccccc1 (configuration not stated)	17	49*	2	3	95	-17
C=CCOC(=O)N[C@@H](c1cccc(OC)c1)[C@@H](C)/C=C/CC(=O)O	·	·	·	-3	·	·
O=C(N/N=C/c1cc(Cl)ccc1O)C(=O)Nc1ccccc1OC(F)(F)C(F)F	-119	3	-11	-4	93	119*
COC(=O)C[C@@H]1CC[C@H]2[C@H](COc3ccc(NC(=O)Nc4ccc(Cl)cc4)cc3C(=O)N2C)O1	·	·	·	-3	·	·
COc1ccc(C(=O)C2CCN(C(=O)c3ccc(C)cc3)CC2)cc1	-9	1	·	-4	102	9
COc1cc(OC)cc(C(=O)NCCN2C(=O)C3C4C=CC(C4)C3C2=O)c1 (configuration not stated)	·	·	·	1	·	·
COc1ccccc1NC(=O)c1ccccc1NC(=O)c1cc(Cl)ccc1NC(=O)c1ccco1	-45	41	·	3	83	45
COC(=O)[C@]12C[C@H](CC(=O)NCC3CCCCC3)C(=O)N(Cc3ccco3)C1=C[C@H](C(C)C)O[C@@H]2C1CC1	·	·	·	-3	·	·
O=C(OCc1ccccn1)c1ccc(COc2ccc3ccccc3c2)o1	·	17	-1	2	103	·
O=C(Nc1cc2c3c(c1)CC(=O)N3CCC2)c1ccc(Cl)cc1	-79	20	·	-3	97	79*
CC(=O)N1C(=O)C(=C2C=C(C)OC(C)=C2)c2ccccc21	1	55*	·	0	90	-1
Cc1ccc(NC(=O)CCCNC(=O)c2ccc(Cl)cc2)c(O)c1	-11	60*	-1	1	97	11
S=c1nc(-c2ccccc2)[nH]c2ccc(Br)cc12	-2	53*	-8	5	99	2
O=C(c1ccccc1Cl)N1CCC(Oc2cccnc2)CC1	·	·	·	1	·	·
COc1ccc(C(=O)Nc2ccc3cn[nH]c3c2)c(OC)c1	13	56*	4	-1	107	-13
COc1ccc(NC(=O)N2CCC(c3nc(-c4cccs4)no3)CC2)cc1	-10	60*	7	-4	94	10
